Assay results reported in ChEMBL document CHEMBL1255521, “Identification and optimization of substituted 5-aminopyrazoles as potent and selective adenosine A1 receptor antagonists” (Bioorg Med Chem Lett, 2010).
Calls of active or inactive are those of the source. The calls are words filed in the database; no cut-off is given here.

How the values were obtained:
Adenosine receptor A1 = target: T1, Adenosine receptor A1 (Homo sapiens, UniProt P30542); assay: Antagonist activity at adenosine A1 receptor by cAMP assay; format: functional
T1 sequence (P30542 whole entry): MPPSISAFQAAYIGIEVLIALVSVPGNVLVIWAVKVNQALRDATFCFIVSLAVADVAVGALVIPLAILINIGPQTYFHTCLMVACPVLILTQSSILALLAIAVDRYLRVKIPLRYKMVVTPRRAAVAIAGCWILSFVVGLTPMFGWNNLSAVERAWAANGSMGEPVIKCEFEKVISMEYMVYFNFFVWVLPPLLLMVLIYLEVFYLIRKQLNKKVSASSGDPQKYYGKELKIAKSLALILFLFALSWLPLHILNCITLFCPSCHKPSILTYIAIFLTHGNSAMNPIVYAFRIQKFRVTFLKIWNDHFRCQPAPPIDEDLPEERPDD
Procedure, shortened: (§1)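 cAMP functional assay run in antagonist mode at each receptor subtype, with IC50 values reported as means of three experiments.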

Adenosine receptor A2a = Adenosine receptor A2a (Homo sapiens, UniProt P29274); assay: Antagonist activity at adenosine A2A receptor by cAMP assay; format: functional; procedure, shortened: as §1
Adenosine receptor A2b = target: T2, Adenosine receptor A2b (Homo sapiens, UniProt P29275); assay: Antagonist activity at adenosine A2B receptor by cAMP assay; format: functional; procedure, shortened: as §1
T2 sequence (P29275 whole entry): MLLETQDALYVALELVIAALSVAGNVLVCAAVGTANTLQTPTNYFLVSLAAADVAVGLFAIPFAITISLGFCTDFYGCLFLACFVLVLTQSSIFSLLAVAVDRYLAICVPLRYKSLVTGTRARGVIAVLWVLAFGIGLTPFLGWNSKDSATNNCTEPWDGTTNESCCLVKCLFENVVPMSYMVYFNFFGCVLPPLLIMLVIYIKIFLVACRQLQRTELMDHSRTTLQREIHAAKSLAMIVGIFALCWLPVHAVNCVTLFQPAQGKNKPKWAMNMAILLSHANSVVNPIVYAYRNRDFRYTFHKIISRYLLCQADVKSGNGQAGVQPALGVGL

Adenosine receptor A3 = target: T3, Adenosine receptor A3 (Homo sapiens, UniProt P0DMS8); assay: Antagonist activity at adenosine A3 receptor by cAMP assay; format: functional; procedure, shortened: as §1
T3 sequence (P0DMS8 whole entry): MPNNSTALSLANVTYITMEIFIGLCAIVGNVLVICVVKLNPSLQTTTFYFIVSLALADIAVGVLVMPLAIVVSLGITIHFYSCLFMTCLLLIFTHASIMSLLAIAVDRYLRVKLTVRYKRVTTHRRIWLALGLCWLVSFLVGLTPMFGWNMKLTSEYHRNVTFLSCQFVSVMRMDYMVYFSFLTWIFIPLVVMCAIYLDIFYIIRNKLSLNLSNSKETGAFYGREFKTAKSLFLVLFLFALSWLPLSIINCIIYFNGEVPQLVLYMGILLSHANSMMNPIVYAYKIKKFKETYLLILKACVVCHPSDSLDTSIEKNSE

[1] = Blood clearance in Wistar rat at 1 mg/kg, iv and 3 mg/kg, po; format: ADME, organism-based; conditions: whole blood
Procedure, shortened: (§2)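 Pharmacokinetics in Wistar rats, with intravenous dosing at 1 mg/kg in a vehicle of 1% DMSO and 99% plasma.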

[2] = Half life in Wistar rat at 1 mg/kg, iv and 3 mg/kg, po; format: ADME, organism-based; conditions: in vivo; procedure, shortened: as §2
[3] = Oral bioavailability in Wistar rat at 3 mg/kg; format: ADME, organism-based; conditions: in vivo
Rattus norvegicus [4] = assay: Diuretic activity in Wistar rat assessed as urine volume at 0.3 mg/kg, iv administered after 7 days of acclimatization; format: functional, organism-based; parameters: dose 0.3 mg/kg
Procedure, shortened: (§3)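 Wistar rats received compound intravenously in 1 ml/kg vehicle (40% PEG400, 60% Tris buffer), 6–8 animals per dose group, at doses between 0.1 and 3.0 mg/kg. Urine was collected at the cage bottom into collecting tubes, usually over 4 h. Volume was measured, and sodium and potassium were read by flame photometer.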

Rattus norvegicus [5] = assay: Natriuretic activity in Wistar rat assessed as increase in natriuresis at 0.1 mg/kg, iv administered after 7 days of acclimatization; format: functional, organism-based; parameters: dose 0.1 mg/kg; procedure, shortened: as §3
Mus musculus [6] = assay: Anticonvulsant activity in mouse assessed as inhibition of maximal electroshock-induced convulsion at 30 mg/kg, iv by MES test; format: functional, organism-based; parameters: dose 30 mg/kg
Mus musculus [7] = assay: Anticonvulsant activity in mouse assessed as inhibition of pentylenetetrazole-induced convulsion at 30 mg/kg, iv; format: functional, organism-based; parameters: dose 30 mg/kg
[8] = Selectivity ratio of IC50 for adenosine A2B receptor to IC50 for adenosine A1 receptor

Adenosine receptor A2a, sequence (P29274 whole entry): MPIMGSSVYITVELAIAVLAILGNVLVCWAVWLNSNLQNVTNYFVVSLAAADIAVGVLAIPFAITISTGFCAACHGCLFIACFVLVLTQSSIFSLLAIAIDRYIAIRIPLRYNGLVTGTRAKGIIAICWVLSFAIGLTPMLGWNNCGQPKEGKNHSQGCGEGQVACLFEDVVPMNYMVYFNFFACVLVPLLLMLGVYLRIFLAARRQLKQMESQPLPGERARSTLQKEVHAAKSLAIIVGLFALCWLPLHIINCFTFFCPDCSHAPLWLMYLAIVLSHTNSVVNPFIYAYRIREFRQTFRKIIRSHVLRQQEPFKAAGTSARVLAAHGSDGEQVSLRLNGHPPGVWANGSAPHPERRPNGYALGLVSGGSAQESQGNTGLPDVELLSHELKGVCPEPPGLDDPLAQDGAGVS

Cc1ccccc1-n1nc(C)c(-c2ccc3nccnc3c2)c1Nc1ccccc1C(=O)O
IC50 (Adenosine receptor A1): 8 nM
IC50 (Adenosine receptor A2a): > 50000 nM
IC50 (Adenosine receptor A2b): > 50000 nM

COc1ccc(Nc2c(-c3ccc4nccnc4c3)c(C)nn2-c2ccccc2Cl)c(C(=O)O)c1
IC50 (Adenosine receptor A1): 7.3 nM
IC50 (Adenosine receptor A2a): > 50000 nM
IC50 (Adenosine receptor A2b): > 50000 nM

COc1ccc(Nc2c(-c3ccc4nccnc4c3)c(C)nn2C2CCCCC2)c(C(=O)O)c1
IC50 (Adenosine receptor A1): 435 nM
IC50 (Adenosine receptor A2a): > 50000 nM
IC50 (Adenosine receptor A2b): > 50000 nM

Cc1ccccc1-n1nc(C)c(-c2cc(F)c3nccnc3c2)c1Nc1ccccc1C(=O)O
IC50 (Adenosine receptor A2a): > 50000 nM
IC50 (Adenosine receptor A2b): > 50000 nM
IC50 (Adenosine receptor A3): > 10000 nM
clearance [1]: 9.5 mL/min/kg
half-life [2]: 1.8 h
bioavailability [3]: 97%
Activity (Rattus norvegicus [4]): Active
Activity (Rattus norvegicus [5]): Active
Activity (Mus musculus [6]): inactive
Activity (Mus musculus [7]): inactive
Ratio IC50 [8]: > 83000

CCc1ccccc1-n1nc(C)c(-c2ccc3nccnc3c2)c1Nc1ccc(OC)cc1C(=O)O
IC50 (Adenosine receptor A1): 6.4 nM
IC50 (Adenosine receptor A2a): > 50000 nM
IC50 (Adenosine receptor A2b): > 50000 nM

COc1ccc(Nc2c(-c3ccc4c(c3)OCO4)c(C)nn2-c2ccccc2C)c(C(=O)O)c1
IC50 (Adenosine receptor A1): 231 nM

COc1ccc(Nc2c(-c3ccc4c(c3)OCCO4)c(C)nn2-c2ccccc2C)c(C(=O)O)c1
IC50 (Adenosine receptor A1): 27 nM

COc1ccc(Nc2c(-c3ccc(C)cc3)c(C)nn2-c2ccccc2C)c(C(=O)O)c1
IC50 (Adenosine receptor A1): 3.16 nM

COc1ccc(Nc2c(-c3ccc(F)c(F)c3)c(C)nn2-c2ccccc2C)c(C(=O)O)c1
IC50 (Adenosine receptor A1): 294 nM

Cc1ccc(Nc2c(-c3ccc4nccnc4c3)c(C)nn2-c2ccccc2C)c(C(=O)O)c1
IC50 (Adenosine receptor A1): 5.1 nM
IC50 (Adenosine receptor A2a): > 50000 nM
IC50 (Adenosine receptor A2b): > 50000 nM

COc1ccc(-c2c(C)nn(-c3ccccc3C)c2Nc2ccc(OC)cc2C(=O)O)cc1
IC50 (Adenosine receptor A1): 306 nM

Cc1ccccc1-n1nc(C)c(-c2ccc3nccnc3c2)c1Nc1ccc(Cl)cc1C(=O)O
IC50 (Adenosine receptor A1): 16 nM
IC50 (Adenosine receptor A2a): > 50000 nM
IC50 (Adenosine receptor A2b): > 50000 nM

COc1ccc(Nc2c(-c3ccc(C(C)=O)cc3)c(C)nn2-c2ccccc2C)c(C(=O)O)c1
IC50 (Adenosine receptor A1): 40 nM
clearance [1]: 66.7 mL/min/kg
half-life [2]: 1.5 h
bioavailability [3]: 20%

COc1ccc(Nc2c(-c3ccc(C)c(C)c3)c(C)nn2-c2ccccc2C)c(C(=O)O)c1
IC50 (Adenosine receptor A1): 568 nM

COc1ccc(Nc2c(-c3ccc(F)cc3)c(C)nn2-c2ccccc2C)c(C(=O)O)c1
IC50 (Adenosine receptor A1): 1.39 nM

Cc1ccccc1-n1nc(C(F)(F)F)c(-c2ccc3nccnc3c2)c1Nc1ccccc1C(=O)O
IC50 (Adenosine receptor A1): 9 nM
IC50 (Adenosine receptor A2a): > 50000 nM
IC50 (Adenosine receptor A2b): 19000 nM

COc1ccc(Nc2c(-c3ccc4nccnc4c3)c(C)nn2-c2ccccc2C)c(C(=O)O)c1
IC50 (Adenosine receptor A1): 3.2 nM
IC50 (Adenosine receptor A2a): > 50000 nM
IC50 (Adenosine receptor A2b): > 50000 nM
IC50 (Adenosine receptor A3): 13000 nM
clearance [1]: 43.7 mL/min/kg
half-life [2]: 0.4 h
bioavailability [3]: 20%

COc1ccc(Nc2c(-c3ccc4nccnc4c3)c(C)nn2-c2ccccc2)c(C(=O)O)c1
IC50 (Adenosine receptor A1): 2.8 nM
IC50 (Adenosine receptor A2a): 5500 nM
IC50 (Adenosine receptor A2b): 1100 nM

COc1ccc(Nc2c(-c3ccc(OC)c(OC)c3)c(C)nn2-c2ccccc2C)c(C(=O)O)c1
IC50 (Adenosine receptor A1): 233 nM

CCc1nn(-c2ccccc2C)c(Nc2ccccc2C(=O)O)c1-c1ccc2nccnc2c1
IC50 (Adenosine receptor A1): 13 nM
IC50 (Adenosine receptor A2a): > 50000 nM
IC50 (Adenosine receptor A2b): > 50000 nM

Cc1ccccc1-n1ncc(-c2ccc3nccnc3c2)c1Nc1ccccc1C(=O)O
IC50 (Adenosine receptor A1): 277 nM
IC50 (Adenosine receptor A2a): > 50000 nM
IC50 (Adenosine receptor A2b): > 50000 nM
